Square brackets hold non-standard residues; d marks the D form. Peptide text beside a SMILES is read from it. * marks the point of attachment. Dolaproine = CO[C@@H]([C@@H]1CCCN1)[C@@H](C)C(=O)O; Dil = CC[C@H](C)[C@H](NC)[C@@H](CC(=O)O)OC; X1 = C[C@@H](N*)[C@@H](O)c1ccccc1; NMeV = CN[C@H](C(=O)O)C(C)C
What was measured:
Py230 tumors = experiment: Therapeutic study, Py230 syngeneic tumors; type: in vivo, mice
Summary of the method: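 Tumors reach 5–7 mm diameter in 5–6 weeks. Test compound (MMAE conjugate) dosed at 0.2mg/kg MMAE, ~6.5 nanomoles of conjugate. Free MMAE and controls run alongside. Tumor volume followed.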

[1] = cited from earlier work

CC[C@H](C)[C@@H]([C@@H](CC(=O)N1CCC[C@H]1[C@H](OC)[C@@H](C)C(=O)N[C@H](C)[C@@H](O)c1ccccc1)OC)N(C)C(=O)[C@@H](NC(=O)[C@@H](NC)C(C)C)C(C)C [MMAE, Monomethylauristatin E] (H-[NMeV]V[Dil][Dolaproine]-X1)
final tumor mass, dose finding (Py230 tumors; Py230, MMAE at concentrations up to 0.6mg/kg): Only the tumors treated at the highest dose had a reduction in final mass
effect on tumor growth (Py230 tumors; Py230, immunocompetent mice, 0.2mg/kg MMAE): no impact on tumor growth
maximum tolerated dose [1]: 0.5 to 1.0 mg/kg

Reference: publication PMC4051287 (Molecular cancer therapeutics, 2014)
